Measured values taken from ChEMBL document CHEMBL1128719, “The synthesis, structure-activity, and structure-side effect relationships of a series of 8-alkoxy- and 5-amino-8-alkoxyquinolone antibacterial agents” (J Med Chem, 1995).
Values after ≈ are worked out from the molar mass of the structure shown.

Experiments:
[1] = test system: Peptoniphilus asaccharolyticus; experiment: In vitro antibacterial activity was tested for Pepto asac PA 3-1; format: functional
How it was run: (§1)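 Microtitration (microdilution) MIC determination in μg/mL against a panel of Gram-positive, Gram-negative and anaerobic organisms. Values come from duplicate or triplicate experiments and are stated accurate to ±50%.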

[2] = test system: Cutibacterium acnes; experiment: In vitro antibacterial activity was tested for Propion acnes PA5-1; format: functional; how it was run: as §1
[3] = test system: Clostridioides difficile; experiment: (§2) In vitro antibacterial activity was tested for Clostridium diff CD1-1; format: functional
[4] = test system: V79; experiment: (§3) Clonogenic cytotoxicity against Chinese hamster V-79 cells; format: functional; settings: Cricetulus griseus
How it was run: (§4)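 Chinese hamster V-79 cells grown overnight, then exposed to drug 3 h at 37 °C; drug medium replaced with fresh medium, cells incubated 5 days and scored for colony formation. IC50 (μg/mL) taken as concentration inhibiting colony formation by 50% versus control.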

[5] = species: Mus musculus; experiment: (§5) Phototoxic skin reaction in depilated female CD-1 mice; format: toxicity, organism-based; settings: in vivo
How it was run: (§6)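 Female CD-1 mice, depilated, given a single oral or subcutaneous dose. UVA (320–400 nm) exposure for 3 h, starting 1 h post-dose. Initial doses were 30, 100 and 300 mg/kg. PTD50 (dose giving phototoxic skin reaction in 50% of mice) derived by probit method. First day of positive reaction and no-effect dose taken from raw data.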

[6] = species: Mus musculus; experiment: phototoxic skin reaction in depilated female CD-1 mice; format: functional
How it was run: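 Depilated female CD-1 mice given a single oral or subcutaneous dose; UVA (320–400 nm) exposure for 3 h starting 1 h post-dose. Initial doses 30, 100 and 300 mg/kg. PTD50 (dose giving phototoxic skin reaction in 50% of mice) calculated by probit method; first day of positive reaction and no-effect dose also taken from raw data.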

[7] = test system: Clostridium perfringens; experiment: In vitro antibacterial activity against Clostridium perfringens CP 3-1; format: functional
[8] = test system: Bacteroides fragilis; experiment: In vitro antibacterial activity against Bacteroides fragilis BFA; format: functional; how it was run: as §1
[9] = test system: Providencia rettgeri; experiment: In vitro antibacterial activity was tested for Providencia rettgeri H1771; format: functional; how it was run: as §1
[10] = test system: Staphylococcus aureus; experiment: In vitro antibacterial activity was tested for Staphylococcus aureus UC-76; format: functional; how it was run: as §1
[11] = test system: Escherichia coli; experiment: In vitro antibacterial activity was tested for Escherichia coli Vogel; format: functional; how it was run: as §1
[12] = test system: Enterococcus faecalis; experiment: In vitro antibacterial activity was tested for Streptococcus faecalis MGH-2; format: functional; how it was run: as §1
[13] = test system: Escherichia coli; experiment: In vitro antibacterial activity was tested for Escherichia coli H560; format: functional; how it was run: as §1
[14] = test system: Streptococcus pneumoniae; experiment: In vitro antibacterial activity was tested for Streptococcus pneumoniae SV-1; format: functional; how it was run: as §1
[15] = test system: Streptococcus pyogenes; experiment: In vitro antibacterial activity was tested for Streptococcus pyogenes C203; format: functional; how it was run: as §1
[16] = test system: Staphylococcus aureus; experiment: In vitro antibacterial activity was tested for Staphylococcus aureus H228; format: functional; how it was run: as §1
[17] = test system: Klebsiella pneumoniae; experiment: In vitro antibacterial activity was tested for Klebsiella pneumoniae MGH-2; format: functional; how it was run: as §1
[18] = test system: Pseudomonas aeruginosa; experiment: In vitro antibacterial activity was tested for Pseudomonas aeruginosa UI-18; format: functional; how it was run: as §1
[19] = test system: Enterobacter cloacae; experiment: In vitro antibacterial activity was tested for Enterobacter cloacae HA2646; format: functional
[20] = species: Mus musculus; experiment: as §5; format: functional; how it was run: as §6
[21] = test system: Clostridioides difficile; experiment: as §2; format: functional; how it was run: as §1; remark: listed apart in the source
[22] = test system: V79; experiment: as §3; format: functional, cell-based; settings: Cricetulus griseus; how it was run: as §4

Compound | MIC [1] [µg/mL] | MIC [2] [µg/mL] | MIC [3] [µg/mL] | MIC [4] [µg/mL] | PTD50 [5] [mg] | MIC [7] [µg/mL] | MIC [8] [µg/mL] | MIC [9] [µg/mL] | MIC [10] [µg/mL] | MIC [11] [µg/mL] | MIC [12] [µg/mL] | MIC [13] [µg/mL] | MIC [14] [µg/mL] | MIC [15] [µg/mL] | MIC [16] [µg/mL] | MIC [17] [µg/mL] | MIC [18] [µg/mL] | MIC [19] [µg/mL] | No effect dose [20] [mg] | IC50 [22] [µg/mL] | other results
NC1CCN(c2nc3c(cc2F)c(=O)c(C(=O)O)cn3C2CC2)C1 (stereo not drawn) | 0.8 (≈ 2.41 µM) | 0.2 (≈ 0.602 µM) | 6.3 (≈ 19 µM) | 98 (≈ 295 µM) | > 100 | 0.1 (≈ 0.301 µM) | 1.6 (≈ 4.81 µM) |  |  |  |  |  |  |  |  |  |  |  |  |  | Photoxic reaction [6]: 100 mg
COc1c(N2CCCC(CN)C2)c(F)cc2c(=O)c(C(=O)O)cn(C3CC3)c12 (stereo not drawn) |  |  |  | 22 (≈ 56.5 µM) |  |  |  | 0.8 (≈ 2.05 µM) | 0.006 (≈ 0.0154 µM) | 0.2 (≈ 0.514 µM) | 0.05 (≈ 0.128 µM) | 0.1 (≈ 0.257 µM) | 0.006 (≈ 0.0154 µM) | 0.006 (≈ 0.0154 µM) | 0.05 (≈ 0.128 µM) | 0.4 (≈ 1.03 µM) | 3.1 (≈ 7.96 µM) | 0.2 (≈ 0.514 µM) |  |  | 
NC1CCN(c2c(F)cc3c(=O)c(C(=O)O)cn(C4CC4)c3c2F)C1 (stereo not drawn) | 0.4 (≈ 1.15 µM) | 0.2 (≈ 0.573 µM) |  |  | 7.5 | 0.05 (≈ 0.143 µM) | 0.2 (≈ 0.573 µM) | 0.05 (≈ 0.143 µM) | 0.025 (≈ 0.0716 µM) | 0.013 (≈ 0.0372 µM) | 0.05 (≈ 0.143 µM) | 0.006 (≈ 0.0172 µM) | 0.05 (≈ 0.143 µM) | 0.05 (≈ 0.143 µM) | 0.05 (≈ 0.143 µM) | 0.025 (≈ 0.0716 µM) | 0.1 (≈ 0.286 µM) | 0.025 (≈ 0.0716 µM) | 3 |  | MIC [21]: 0.4 µg/mL (≈ 1.15 µM)
C[C@@H]1CN(c2c(F)c(N)c3c(=O)c(C(=O)O)cn(C4CC4)c3c2F)C[C@H](C)N1 [SPARFLOXACIN] | 0.4 (≈ 1.02 µM) | 0.4 (≈ 1.02 µM) | 6.3 (≈ 16.1 µM) |  | 28 | 0.2 (≈ 0.51 µM) | 1.6 (≈ 4.08 µM) |  |  |  |  |  |  |  |  |  |  |  | 18 | 370 (≈ 943 µM) | 
C[C@@H]1CN(c2cc3c(cc2F)c(=O)c(C(=O)O)cn3C2CC2)C[C@H](C)N1 | 0.4 (≈ 1.11 µM) | 0.8 (≈ 2.23 µM) | 6.3 (≈ 17.5 µM) |  | < 100 | 0.2 (≈ 0.556 µM) | 1.6 (≈ 4.45 µM) |  |  |  |  |  |  |  |  |  |  |  |  | > 500 | 
